Compounds with a hit are over-represented: about 5.2% of the library has one in this group of screens.
NS3 helicase inh: inhibitors of Hepatitis C virus NS3 helicase | inhibition, % at 10.9 µM | 0.56% of 290,000 active | NS3 helicase DNA unwinding, Cy5 molecular beacon fluorescence;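 active means inhibition above the mean of all tested compounds plus 3 SD, set per campaign, cut at about 35% in these data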;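 further: 0% = DMSO wells and 100% = thioflavine S control wells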
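Measured by: Cy5 fluorescence, 0 and 60 min reads / Assay system: NS3 helicase fragment of HCV / Control set: low DMSO, high thioflavine S at 110 µM / Times: 1 h reaction at 25 °C, ATP-initiated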
HCV core dimer: blocks dimerization of HCV core protein. inhibition, % at 5 µM. TR-FRET GST/Flag-core106 dimerization, 1536-well. 0.33% of 300,000 active;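 active means inhibition above the mean of all tested compounds plus 3 SD, set per screening campaign, cut at about 45% in these data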
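Material: GST/Flag-tagged HCV core106 proteins. Incubation: 4 h, 22.5 °C incubation. Read-out basis: inhibition (%) from 671 over 617 nm ratio. Measured by: TR-FRET, excitation 340 nm, emission 617 and 671 nm.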
ALR H2O2 inh: blocks human ALR sulfhydryl oxidase activity; purified ALR, DTT oxidation, H2O2 HRP-luminol luminescence; inhibition, % (no concentration beside the values); 3.8% of 290,000 active; AID 485317;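 active means mean replicate inhibition above about 79%, with every replicate also reaching it, limit read from the data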
Target sequence (P55789 whole entry, looked up): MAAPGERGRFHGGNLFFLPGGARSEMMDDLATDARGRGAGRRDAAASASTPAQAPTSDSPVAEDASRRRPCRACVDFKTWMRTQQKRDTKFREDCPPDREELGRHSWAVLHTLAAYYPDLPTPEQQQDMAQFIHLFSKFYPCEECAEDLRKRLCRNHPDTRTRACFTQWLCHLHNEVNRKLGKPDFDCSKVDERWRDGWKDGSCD
EBNA-1 inh: blocks EBNA-1 binding to DNA; 0.34% of 300,000 active; EBNA-1 DNA binding, fluorescence polarization; AID 1950; inhibition, % at 14.8 µM; in the data active means inhibition above about 28%
ZTA DNA inh: counter-screen for EBNA-1 inhibitors: inhibitors of Epstein-Barr virus ZTA; P03206; ZTA-DNA binding, fluorescence polarization; inhibition, % at 11 µM; 0.15% of 320,000 active; in the data active means inhibition above about 33%
Target sequence (P03206 whole entry, looked up): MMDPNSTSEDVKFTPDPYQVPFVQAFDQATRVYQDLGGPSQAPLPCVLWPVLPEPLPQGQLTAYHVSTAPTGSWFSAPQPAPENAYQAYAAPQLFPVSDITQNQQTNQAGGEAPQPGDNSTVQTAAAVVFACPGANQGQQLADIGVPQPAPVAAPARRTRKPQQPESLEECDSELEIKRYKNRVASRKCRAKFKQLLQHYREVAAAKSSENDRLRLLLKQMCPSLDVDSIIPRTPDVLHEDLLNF
M18AAP inhibitor: PfM18AAP enzyme inhibition | recombinant PfM18AAP, H-Glu-NHMec fluorogenic cleavage | inhibition, % at 7.35 µM | 1.2% of 290,000 active;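 active means inhibition above the campaign mean inhibition over all tested compounds plus 3 SD, cut at about 28% in these data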;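 further: 0% = plate median of test compound wells and 100% = 2 mM ZnCl2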
* marks the source's active call; other numbers are inactive results; nt = no result shown.

SMILES	NS3 helicase inh	HCV core dimer	ALR H2O2 inh	EBNA-1 inh	ZTA DNA inh	M18AAP inhibitor
Cc1cccc(NC(=O)NC2CCCCCCC2)c1C	4	nt	-14	nt	nt	0
Cc1ccc(-c2nn(-c3ccccc3)cc2/C=N/NC(=O)c2ccc(Br)o2)cc1	5	49*	nt	2	5	1
Cc1ccc(-c2cc(C(=O)NCc3ccco3)c3ccccc3n2)o1	22	66*	-1	-14	-13	-69
COC(=O)/C=C1\SC(=Nc2ccc(Cl)c(Cl)c2)NC1=O	14	20	7	2	6	-4
COc1ccc(NC(=O)c2cc(-c3cc(OC)c(OC)c(OC)c3)nc3ccccc23)cc1OC	-26	2	-2	-7	-10	5
COc1cccc(-c2nc(CS(=O)CC(=O)NCc3ccccc3Cl)c(C)o2)c1 (stereo not given)	-6	-1	99*	2	-4	3
CCSc1nc(O)cc(=O)n1-c1ccc(OC)cc1	11	-3	-1	-1	11	1
C=CCc1ccc(OCCCCN2CC(C)OC(C)C2)c(OC)c1 (stereo not given)	0	-2	-12	7	-4	15
CCOC(=O)N1CCC(N2Cc3cccc(C(=O)Nc4ccc(OCC)cc4)c3C2=O)CC1	-16	7	-2	6	3	-6
O=C(O)c1ccc(/C=N/Nc2ccc(C(F)(F)F)cn2)cc1	-2	nt	nt	nt	nt	0
CCOC(=O)CSC1=C(C#N)C(=O)NC(c2ccc(OC)cc2)S1 (stereo not given)	-1	-4	98*	-10	12	-4
Oc1ccccc1CNc1cnc2ccccc2c1	-8	-4	86*	1	-12	10
Cn1c(SCC(=O)Nc2ccccc2F)nc2c(c1=O)SCC2	4	-15	88*	5	-22	17
CCOc1c(Br)cc(CNc2ccc(N3CCOCC3)cc2)cc1OC	18	-14	98*	15	-4	13
CN(CCOc1ccccc1)C(=O)c1ccc(Cl)c(S(=O)(=O)N2CCCCC2)c1	nt	nt	-1	nt	5	nt
COc1ccc(/C=N/NC(=O)c2cccnc2)cc1CSc1ccccn1	-3	1	99*	-7	-12	-8
CCc1ccc(C(=O)NNc2ccc(F)cc2)cc1	2	-3	-7	5	-2	12
Cc1cnc(NC(=O)c2sc3ccccc3c2Cl)s1	-1	-8	-2	9	-7	4
O=C1N=C(c2ccccc2)C(c2ccccc2)N1 (stereo not given)	3	-7	99*	1	-9	-2
Cc1ccc(N2C(=O)CC(NNC(=O)c3cccc(S(=O)(=O)N4CCCC4)c3)C2=O)cc1 (stereo not given)	4	0	95*	6	13	9
Cn1c(NC(=O)CCc2ccccc2)cc(=O)n(C)c1=O	-7	-27	0	-2	-2	4
O=C(CSc1nccn(-c2ccc3c(c2)OCCO3)c1=O)Nc1ccccc1	nt	0	nt	-7	2	nt
O=C(CSc1nccn(-c2ccc(Br)cc2)c1=O)NCc1ccccc1	nt	-3	nt	-2	-8	nt
Oc1ccccc1C=NC1=NN(c2cccc(C(F)(F)F)c2)CC1	3	-24	78*	9	12	10
Cc1nc(N)sc1-c1csc(Nc2cccc(C(=O)O)c2)n1	10	nt	3	nt	nt	29*
SMILES	NS3 helicase inh	HCV core dimer	ALR H2O2 inh	EBNA-1 inh	ZTA DNA inh	M18AAP inhibitor
NC(=O)C1CCN(c2oc(/C=C/c3ccccc3)nc2S(=O)(=O)c2ccccc2)CC1	-5	0	21	8	7	5
Cc1ccc(-c2nn[nH]n2)cc1	30	-2	nt	6	0	-13
Cc1ccc(-n2nc3c(c2NC(=O)CC(C)C)CS(=O)(=O)C3)cc1	4	0	-1	3	1	-2
CC1CCN(CC(=O)Nc2ccc(N3CCCCCC3)cc2)CC1	-44	-6	98*	2	5	9
CC(=O)N1CCN(c2ccc(NCc3cccs3)cc2)CC1	25	-7	99*	-6	10	18
Cn1cc(SCC(=O)Nc2ccc3c(c2)OCCO3)c2ccccc21	-2	-12	99*	6	6	-3
O=C(OCCc1cc2ccccc2c(=O)o1)c1cccc(Br)c1	nt	nt	4	nt	-2	nt
COc1cc(C(=O)N/N=C/c2ccc3c(c2)c2ccccc2n3C)ccc1O	22	nt	100*	nt	nt	11
COC(=O)c1cc(N=Nc2c(C)[nH]c3ccccc23)cc(C(=O)OC)c1	13	-2	-10	-1	3	-2
CC(=O)Nc1ccc(SCC(=O)N(C)C2CCS(=O)(=O)C2)cc1 (stereo not given)	-4	-6	98*	7	-4	2
COc1ccc(C(=O)CCC(=O)N2CCN(c3ccc(C)cc3)C(C)C2)cc1 (stereo not given)	-8	-4	99*	-6	-2	9
O=C(COc1ccccc1)N1CCNC1=O	-5	-15	-5	2	-14	10
COc1ccc(-c2c(C)nn(Cc3ccccc3)c2N)cc1	-4	-2	97*	6	4	0
CCN(CC)CCNC(=O)C(=O)NCC1OCCN1C(=O)c1ccc2c(c1)OCO2 (stereo not given)	2	3	0	-9	-7	2
Nc1ccccc1C(=O)NNc1c2ccccc2nc2ccccc12	5	-18	98*	11	14	4
Cc1ccc(OCC(=O)Nc2oc(-c3ccccc3)c(-c3ccccc3)c2C#N)cc1	-1	47*	-3	-1	8	-3
COc1ccc(C(=O)Nc2ccc(C(=O)OCC(=O)c3ccccc3)cc2)cc1	5	22	3	-7	-6	1
Clc1cccc(N/N=C/c2ccc(N3CCOCC3)cc2)c1	-6	14	-21	-4	-1	8
CC1(C)CC(=O)C(C(O)c2ccccc2)C(C)(C)N1 (stereo not given)	9	11	-5	7	9	3
O=C(CSc1nc2c(sc3ccccc32)c(=O)n1CCO)NCc1ccco1	6	5	3	-6	21	-2
C[C@@H](NC(=O)/C(C#N)=C/c1ccc(O)c(O)c1)c1ccccc1	nt	-8	99*	-3	4	nt
Cc1ccc(-c2nnn(CC(=O)N(CC3CCCO3)C(C(=O)NC(C)(C)C)c3ccc(F)cc3)n2)o1 (stereo not given)	6	-2	99*	5	2	-6
